Series [1] in a line: Cytotoxicity against human HL7702 cells assessed as inhibition rate at 100 uM measured after 48 hrs by MTT assay. Particulars: read-out: INH. It counts as cell-based, L02. In short, it runs like this: (§1)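 Normal liver cells were grown in DMEM with 10% FBS plus penicillin/streptomycin at 37 °C, 5% CO₂. They were seeded at 5 × 10⁵ cells/mL and incubated 24 h. Compounds from DMSO stock were added at final 50 or 100 µM (DMSO <1%), in triplicate, for 48 h. MTT was added for 4 h, formazan dissolved in DMSO, A495 read, and inhibition rate calculated.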

Series [2] is described as follows: Cytotoxicity against human QSG7701 cells assessed as inhibition rate at 100 uM measured after 48 hrs by MTT assay. It counts as cell-based. Particulars: read-out: INH. An outline of the steps:
as §1
For orientation: Tetrazolium dyes change colour on reduction, which living cells bring about.

Series [3] can be described thus: Cytotoxicity against human HL7702 cells assessed as inhibition rate at 50 uM measured after 48 hrs by MTT assay. The class given is cell-based, L02. Particulars: read-out: INH. An outline of the steps:
as §1

Series [4] in a line: Cytotoxicity against human QSG7701 cells assessed as inhibition rate at 50 uM measured after 48 hrs by MTT assay. The class given is cell-based. Particulars: read-out: INH. An outline of the steps:
as §1

A further series has as its system HCT-116. Briefly: Antiproliferative activity against human HCT116 cells assessed as growth inhibition measured after 48 hrs by MTT assay. The class given is functional, cell-based. Particulars: HCT-116, 48 h. An outline of the steps:
(§2)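 Compounds dissolved in DMSO and diluted in medium to final 0.5–50 µM (final DMSO <1%). Cells were grown in DMEM with 10% FBS, penicillin and streptomycin at 37 °C, 5% CO₂. They were seeded at 5 × 10⁵ cells/mL, incubated 24 h, then treated in triplicate per concentration for 48 h. MTT was added for 4 h, formazan dissolved in DMSO, absorbance read at 495 nm, and IC50 derived.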

In a further series the test system is A549. Briefly: Antiproliferative activity against human A549 cells assessed as growth inhibition measured after 48 hrs by MTT assay. It counts as functional, cell-based. Particulars: A549, 48 h. In short, it runs like this: as §2
The next series concerns HepG2. Briefly: Antiproliferative activity against human HepG2 cells assessed as growth inhibition measured after 48 hrs by MTT assay. It counts as functional, cell-based. As to conditions: HepG2, 48 h. In short, it runs like this: as §2
In series [5] the target is Mitogen-activated protein kinase 3 (Homo sapiens) (UniProt P27361). Briefly: Inhibition of ERK1 (unknown origin) at 50 uM. In short, it runs like this:
(§3)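 Luminescent Kinase-Glo Plus assay. Enzyme, substrate, ATP and compound were mixed in pH 7.4 buffer containing 25 mM HEPES and 10 mM MgCl2, then incubated at 30 °C for 1 h. An equal volume of Kinase-Glo Plus reagent stopped the reaction before luminescence was read. Signal tracks remaining ATP and runs inversely to kinase activity; results are given as percent inhibition.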

In series [6] the target is Mitogen-activated protein kinase 8 (Homo sapiens) (UniProt P45983). Briefly: Inhibition of JNK1 (unknown origin) at 50 uM. In short, it runs like this: as §3
Series [7] deals with Mitogen-activated protein kinase 14 (Homo sapiens) (UniProt Q16539). Briefly: Inhibition of p38-alpha (unknown origin) at 100 uM. In short, it runs like this: (§4)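 Kinase-Glo Plus luminescent assay. Enzyme, substrate, ATP and compound were mixed in 25 mM HEPES pH 7.4 with 10 mM MgCl₂ and incubated 1 h at 30 °C. The reaction was stopped with an equal volume of Kinase-Glo Plus reagent. Luminescence reflects remaining ATP, inversely related to kinase activity, and is reported as percent inhibition at a single concentration.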

Series [8] addresses RAF proto-oncogene serine/threonine-protein kinase (Homo sapiens) (UniProt P04049). Briefly: Inhibition of Raf1 (unknown origin) at 50 uM. An outline of the steps: as §4

This passage reports cytotoxicity, IC50 and inhibition results from ChEMBL document CHEMBL2331396, “Exploration of 1-(3-chloro-4-(4-oxo-4H-chromen-2-yl)phenyl)-3-phenylurea derivatives as selective dual inhibitors of Raf1 and JNK1 kinases for anti-tumor treatment” (Bioorg Med Chem, 2013).

As a reminder, the IC50 is the point on the concentration scale where inhibition reaches its midpoint. As a reminder, the inhibition is how much of the control response was suppressed. A lower inhibition goes with a response near the control.

Sequence of Mitogen-activated protein kinase 3 (Homo sapiens) (P27361 whole entry): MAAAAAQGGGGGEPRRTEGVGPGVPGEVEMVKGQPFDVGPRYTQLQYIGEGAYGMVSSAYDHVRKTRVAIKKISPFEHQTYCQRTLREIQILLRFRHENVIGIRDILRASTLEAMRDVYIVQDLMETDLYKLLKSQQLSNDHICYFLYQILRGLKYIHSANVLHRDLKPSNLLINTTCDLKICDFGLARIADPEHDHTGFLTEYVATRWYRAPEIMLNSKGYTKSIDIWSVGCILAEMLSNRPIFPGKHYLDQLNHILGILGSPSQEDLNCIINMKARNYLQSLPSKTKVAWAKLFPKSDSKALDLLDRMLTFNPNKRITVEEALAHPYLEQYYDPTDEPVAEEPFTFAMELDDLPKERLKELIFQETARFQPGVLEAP
Sequence of Mitogen-activated protein kinase 14 (Homo sapiens) (Q16539 whole entry): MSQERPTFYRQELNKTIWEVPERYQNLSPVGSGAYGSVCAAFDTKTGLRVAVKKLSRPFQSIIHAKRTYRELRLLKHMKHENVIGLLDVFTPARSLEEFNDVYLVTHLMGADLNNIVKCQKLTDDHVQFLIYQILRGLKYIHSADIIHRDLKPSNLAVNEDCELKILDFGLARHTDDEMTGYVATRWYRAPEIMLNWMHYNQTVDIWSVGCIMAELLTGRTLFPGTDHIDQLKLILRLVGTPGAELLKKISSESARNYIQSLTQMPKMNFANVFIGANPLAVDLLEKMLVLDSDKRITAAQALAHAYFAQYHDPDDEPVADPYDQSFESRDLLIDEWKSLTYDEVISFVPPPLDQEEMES
Sequence of Mitogen-activated protein kinase 8 (Homo sapiens) (P45983 whole entry): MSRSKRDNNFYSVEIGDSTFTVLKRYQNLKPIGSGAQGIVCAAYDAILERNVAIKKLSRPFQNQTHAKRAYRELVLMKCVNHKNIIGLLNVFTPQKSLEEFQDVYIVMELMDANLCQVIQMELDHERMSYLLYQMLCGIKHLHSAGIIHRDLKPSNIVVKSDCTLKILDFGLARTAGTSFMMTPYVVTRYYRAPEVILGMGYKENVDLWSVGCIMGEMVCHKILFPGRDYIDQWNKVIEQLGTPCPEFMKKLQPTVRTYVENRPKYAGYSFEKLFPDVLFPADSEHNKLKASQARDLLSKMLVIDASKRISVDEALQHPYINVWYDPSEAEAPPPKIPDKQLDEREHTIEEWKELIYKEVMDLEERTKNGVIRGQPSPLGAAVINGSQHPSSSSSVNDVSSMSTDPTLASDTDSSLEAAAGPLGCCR
Sequence of RAF proto-oncogene serine/threonine-protein kinase (Homo sapiens) (P04049 whole entry): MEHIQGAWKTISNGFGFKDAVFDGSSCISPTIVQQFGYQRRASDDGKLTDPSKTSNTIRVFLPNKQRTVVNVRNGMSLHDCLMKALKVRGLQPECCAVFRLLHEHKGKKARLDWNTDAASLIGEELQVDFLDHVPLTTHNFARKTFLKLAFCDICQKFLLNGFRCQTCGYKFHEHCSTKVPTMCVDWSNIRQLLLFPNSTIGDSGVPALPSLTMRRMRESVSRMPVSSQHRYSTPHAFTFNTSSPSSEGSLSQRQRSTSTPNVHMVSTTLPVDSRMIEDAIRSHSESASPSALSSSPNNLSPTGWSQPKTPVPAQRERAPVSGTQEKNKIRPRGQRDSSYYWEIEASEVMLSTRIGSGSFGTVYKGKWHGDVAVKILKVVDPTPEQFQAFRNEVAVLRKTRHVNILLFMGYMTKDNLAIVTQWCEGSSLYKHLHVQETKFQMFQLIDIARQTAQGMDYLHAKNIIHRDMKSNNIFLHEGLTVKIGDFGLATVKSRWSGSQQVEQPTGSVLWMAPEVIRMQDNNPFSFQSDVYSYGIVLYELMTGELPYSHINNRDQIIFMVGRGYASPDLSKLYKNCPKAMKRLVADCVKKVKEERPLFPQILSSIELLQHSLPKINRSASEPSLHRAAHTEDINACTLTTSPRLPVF

As for `COc1ccc2oc(-c3ccc(NC(=O)Nc4ccc(Cl)c(Cl)c4)cc3Cl)cc(=O)c2c1`, the cytotoxicity at 48 h, 100 µM in series [1] came to 77.9%; in series [2] it was 42.5%. Further, the values for the cytotoxicity at 48 h, 50 µM in [3] and in series [4] were 66.4% and 13.2%, respectively. The IC50 with HCT-116 amounted to 8.6 µM; with A549, 15.6 µM; in the series on HepG2, 9.9 µM.

With `CN[C@@H]1C[C@H]2O[C@@](C)([C@@H]1OC)n1c3ccccc3c3c4c(c5c6ccccc6n2c5c31)C(=O)NC4`, the results for the inhibition in series [5] and in [6] were 99.4% and 96%, respectively.

Turning to `CCc1ccc2oc(-c3ccc(NC(=O)Cc4ccc(F)cc4)cc3Cl)cc(=O)c2c1`, the results for the cytotoxicity at 48 h, 100 µM in [1] and in series [2] were 45.2% and 36.9%, respectively. Besides, the values for the cytotoxicity at 48 h, 50 µM in series [3] and in series [4] were 29.1% and 16.2%, respectively. Further, the IC50 in the series with HCT-116, in the series with A549 and in the series with HepG2 was above 50 µM in each case.

Take `CCc1ccc2oc(-c3ccc(NC(=O)Nc4cccc(Cl)c4)cc3Cl)cc(=O)c2c1`: the cytotoxicity at 48 h, 100 µM in series [1] worked out at 37.2%; in series [2], 18%. Further, the cytotoxicity at 48 h, 50 µM in series [3] was 9.4%; in series [4], 12.6%. The figures for the IC50 in the series on HCT-116, with A549 and with HepG2 were 27.9 µM, above 50 µM and 30.7 µM, respectively.

`CCc1ccc2oc(-c3ccc(N)cc3Cl)cc(=O)c2c1`: the inhibition in [7] turned out to be 14.5%; in series [8] it was 27%.

Regarding `O=C(Nc1cccc(Cl)c1)Nc1ccc(-c2cc(=O)c3ccc(O)cc3o2)c(Cl)c1`, the cytotoxicity at 48 h, 100 µM worked out at 83.8% in series [1] and 43.2% in series [2]. In addition, the cytotoxicity at 48 h, 50 µM is 80.2% in series [3] and 34.6% in [4]. The values for the IC50 with HCT-116, with A549 and in the series on HepG2 were 25.9 µM, 16.8 µM and 12.2 µM, respectively.

With `COc1ccc2oc(-c3ccc(NC(=O)Nc4cccc(Cl)c4)cc3Cl)cc(=O)c2c1`, the figures for the cytotoxicity at 48 h, 100 µM in series [1] and in [2] were 40.6% and 30.1%, respectively. Moreover, the cytotoxicity at 48 h, 50 µM came out at 35.7% in [3] and 15.9% in [4]. Moreover, the IC50 is 9.6 µM in the series with HCT-116, 11 µM in the series on A549 and 26.3 µM with HepG2.
